Converted amounts (≈) assume the structure as drawn.
Tests used:
Mus musculus [1] = organism: Mus musculus; assay: Compounds were evaluated for phototoxicity no-effect dose in mouse; format: functional
Procedure, shortened: (§1)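 Depilated female CD-1 mice, five per dose plus controls. Animals are dosed orally and then exposed daily to UV-A (320–400 nm) for 3 h, for up to 4 days or until a definite positive response. Redness or erythema relative to controls, read 24 h after irradiation, counts as positive. Reported as the highest dose with no effect (mg/kg).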

Enterobacter cloacae = assay: Minimum inhibitory concentration in vitro against Enterobacter cloacae MA 2646; format: functional
Escherichia coli [2] = assay: Antibacterial activity in vitro against Escherichia coli Vogel; format: functional
Procedure, shortened: (§2)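 Standard microtitration broth assay against a panel of 10 Gram-positive and Gram-negative organisms. MIC read in µg/mL and averaged over multiple experiments.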

Streptococcus pyogenes [3] = assay: Antibacterial activity expressed as Minimum inhibitory concentration was evaluated in vitro against Streptococcus pyogenes C 203; format: functional; procedure, shortened: as §2
Staphylococcus aureus [4] = assay: Minimum inhibitory concentration was evaluated in vitro against Staphylococcus aureus H 228; format: functional; procedure, shortened: as §2
Klebsiella pneumoniae = assay: Minimum inhibitory concentration was evaluated in vitro against Klebsiella pneumoniae MGH2; format: functional; procedure, shortened: as §2
Providencia rettgeri = assay: Minimum inhibitory concentration was evaluated in vitro against Providencia rettgeri M1771; format: functional; procedure, shortened: as §2
Escherichia coli [5] = assay: Antibacterial activity against Escherichia coli Vogel after oral administration in mouse; format: functional; settings: for ED50: Escherichia coli, po, read-out: PD50
[6] = Clonogenic cytotoxicity against hamster V-79 cells; format: functional, Cricetulus griseus, V79
Procedure, shortened: (§3)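 Chinese hamster V-79 cells grown overnight, then drug-treated for 3 h at 37 °C. Medium is replaced with fresh medium and cells are incubated 5 days to allow colony formation. IC50 (µg/mL) is the concentration inhibiting colony formation by 50% relative to control.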

Pseudomonas aeruginosa = assay: Minimum inhibitory concentration was evaluated in vitro against Pseudomonas aeruginosa UI-18; format: functional; procedure, shortened: as §2
Streptococcus pyogenes [7] = assay: Antibacterial activity measured as mouse protection against Streptococcus pyogenes C 203 after subcutaneous administration; format: functional; settings: for ED50: Streptococcus pyogenes, C 203, sc, read-out: PD50
Streptococcus pneumoniae = assay: Minimum inhibitory concentration was evaluated in vitro against Streptococcus pneumoniae SV-1; format: functional; procedure, shortened: as §2
Escherichia coli [8] = assay: Antibacterial activity against Escherichia coli Vogel after subcutaneous administration in mouse; format: functional; settings: for ED50: Escherichia coli, sc, read-out: PD50
Enterococcus faecalis [9] = assay: Minimum inhibitory concentration was evaluated in vitro against Enterococcus faecalis MGH-2; format: functional; procedure, shortened: as §2
Staphylococcus aureus [10] = assay: Minimum inhibitory concentration was evaluated in vitro against Staphylococcus aureus UC 76; format: functional; procedure, shortened: as §2
[11] = target: DNA gyrase (Escherichia coli) (UniProt P0AES6+P0AES4); assay: Initial inhibition as minimal concentration to induce cleavage of DNA gyrase complex; format: protein-complex assay
Procedure, shortened: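 DNA gyrase isolated and purified from E. coli H560. Uses the initial cleavage method with relaxed Col E1 plasmid DNA as substrate. Read-out is the lowest drug concentration (µg/mL) giving detectable cleavage, seen by agarose gel electrophoresis with ethidium bromide staining. Averaged over multiple experiments, accurate to ±50%.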

Streptococcus pyogenes [12] = assay: Minimum inhibitory concentration was evaluated in vitro against Streptococcus pyogenes C 203; format: functional; procedure, shortened: as §2
Streptococcus pyogenes [13] = assay: Compound was evaluated in vivo for antibacterial activity for mouse protection against Streptococcus pyogenes C 203 after subcutaneous administration; format: functional; settings: sc, read-out: PD50
Mus musculus [14] = organism: Mus musculus; assay: Compound was evaluated for phototoxicity no-effect dose in mouse; format: functional; procedure, shortened: as §1
Streptococcus pyogenes [15] = assay: Compounds were evaluated in vivo for antibacterial activity for mouse protection against Streptococcus pyogenes C 203 after oral administration; format: functional
DNA gyrase = DNA gyrase (Escherichia coli, UniProt P0AES4+P0AES6); assay: Inhibition against DNA gyrase; format: protein-complex assay
Mus musculus [16] = organism: Mus musculus; assay: Compounds were evaluated for phototoxicity in mouse and phototoxicity no-effect dose was reported; format: functional; procedure, shortened: as §1
[17] = Compound was evaluated for clonogenic cytotoxicity against hamster V-79 cells; 50% Inhibition; format: functional, cell-based; settings: Cricetulus griseus, V79; procedure, shortened: as §3
Mus musculus [18] = organism: Mus musculus; assay: Compounds was evaluated for phototoxicity no-effect dose in mouse; format: functional; procedure, shortened: as §1
Enterococcus faecalis [19] = assay: Antibacterial activity expressed as Minimum inhibitory concentration was evaluated in vitro against Enterococcus faecalis MGH-2; format: functional; procedure, shortened: as §2
[20] = Enterobacter cloacae, read-out: MIC
[21] = Escherichia coli, read-out: MIC
[22] = Staphylococcus aureus, read-out: MIC
[23] = Klebsiella pneumoniae, read-out: MIC
[24] = Providencia rettgeri, read-out: MIC
[25] = Pseudomonas aeruginosa, read-out: MIC
[26] = Streptococcus pneumoniae, read-out: MIC
[27] = Enterococcus faecalis, read-out: MIC
[28] = Streptococcus pyogenes, read-out: MIC

With `CN[C@H](C)[C@H]1CCN(c2c(F)cc3c(=O)c(C(=O)O)cn(C4CC4)c3c2OC)C1` (racemic) the Dose (Mus musculus [1]) was over 100 mg/kg, the MIC (Enterobacter cloacae; [20]) was 0.05 µg/mL (≈ 0.124 µM) and the MIC (Escherichia coli [2]; [21]) was 0.05 µg/mL (≈ 0.124 µM). The MIC (Streptococcus pyogenes [3]) was 0.003 µg/mL (≈ 0.00744 µM), the MIC (Staphylococcus aureus [4]; [22]) was 0.013 µg/mL (≈ 0.0322 µM) and the MIC (Klebsiella pneumoniae; [23]) was 0.1 µg/mL (≈ 0.248 µM). It also gave an MIC (Providencia rettgeri; [24]) of 0.2 µg/mL (≈ 0.496 µM), an ED50 (Escherichia coli [5]) of 5 mg/kg and a Cytotoxicity [6] of 33 µg/mL. It also gave an MIC (Pseudomonas aeruginosa; [25]) of 0.8 µg/mL (≈ 1.98 µM), an ED50 (Streptococcus pyogenes [7]) of 0.1 mg/kg and an MIC (Streptococcus pneumoniae; [26]) of 0.003 µg/mL (≈ 0.00744 µM). It also gave an ED50 (Escherichia coli [8]) of 1 mg/kg, an MIC (Enterococcus faecalis [9]; [27]) of 0.025 µg/mL (≈ 0.062 µM) and an MIC (Staphylococcus aureus [10]; [22]) of 0.003 µg/mL (≈ 0.00744 µM). It also gave an Initial inhibition [11] of under 0.5 µg/mL.

For `C[C@@H](N)[C@H]1CCN(c2nc3c(cc2F)c(=O)c(C(=O)O)cn3C2CC2)C1` (mixture of isomers), the MIC (Streptococcus pyogenes [12]) was 0.013 µg/mL, the ED50 (Streptococcus pyogenes [13]) was 1 mg/kg and the Dose (Mus musculus [14]) was 30 mg/kg. For the same compound, the MIC (Enterobacter cloacae) was 0.05 µg/mL, the MIC (Escherichia coli [2]) was 0.025 µg/mL and the MIC (Staphylococcus aureus [4]) was 0.025 µg/mL. The MIC (Klebsiella pneumoniae) was 0.05 µg/mL, the MIC (Providencia rettgeri) was 0.1 µg/mL and the PD50 (Escherichia coli [5]) was 2 mg/kg. It also gave a Cytotoxicity [6] of 33 µg/mL, an MIC (Pseudomonas aeruginosa) of 0.4 µg/mL and a PD50 (Streptococcus pyogenes [15]) of 3 mg/kg. It also gave an MIC (Streptococcus pneumoniae) of 0.003 µg/mL, a PD50 (Escherichia coli [8]) of 0.4 mg/kg and an MIC (Enterococcus faecalis [9]) of 0.013 µg/mL. It also gave an MIC (Staphylococcus aureus [10]) of 0.003 µg/mL and an IC50 (DNA gyrase) of 2080 nM.

`CN[C@H](C)[C@H]1CCN(c2cc3c(cc2F)c(=O)c(C(=O)O)cn3C2CC2)C1` (mixture of isomers) showed an MIC (Streptococcus pyogenes [12]) of 0.05 µg/mL, an MIC (Enterobacter cloacae) of 0.2 µg/mL and an MIC (Escherichia coli [2]) of 0.2 µg/mL. For the same compound, the MIC (Staphylococcus aureus [4]) was 0.2 µg/mL, the MIC (Klebsiella pneumoniae) was 0.4 µg/mL and the MIC (Providencia rettgeri) was 0.8 µg/mL. The ED50 (Escherichia coli [5]) was 7 mg/kg, the Cytotoxicity [6] was 180 µg/mL and the MIC (Pseudomonas aeruginosa) was 1.6 µg/mL. For the same compound, the PD50 (Streptococcus pyogenes [7]) was 1 mg/kg, the PD50 (Streptococcus pyogenes [15]) was 7 mg/kg and the Phototoxicity (Mus musculus [16]) was 100 mg/kg. The MIC (Streptococcus pneumoniae) was 0.05 µg/mL, the ED50 (Escherichia coli [8]) was 1 mg/kg and the MIC (Enterococcus faecalis [9]) was 0.1 µg/mL. For the same compound, the MIC (Staphylococcus aureus [10]) was 0.05 µg/mL.

For `CN[C@H](C)[C@@H]1CCN(c2nc3c(cc2F)c(=O)c(C(=O)O)cn3C2CC2)C1`, the MIC (Streptococcus pyogenes [12]; [28]) was 0.05 µg/mL (≈ 0.134 µM), the Dose (Mus musculus [1]) was 30 mg/kg and the MIC (Enterobacter cloacae; [20]) was 0.1 µg/mL (≈ 0.267 µM). For the same compound, the IC50 [17] was 88 µg/mL (≈ 235 µM), the MIC (Escherichia coli [2]; [21]) was 0.1 µg/mL (≈ 0.267 µM) and the MIC (Staphylococcus aureus [4]; [22]) was 0.1 µg/mL (≈ 0.267 µM). The MIC (Klebsiella pneumoniae; [23]) was 0.2 µg/mL (≈ 0.534 µM), the MIC (Providencia rettgeri; [24]) was 0.4 µg/mL (≈ 1.07 µM) and the ED50 (Escherichia coli [5]) was 5 mg/kg. The MIC (Pseudomonas aeruginosa; [25]) was 1.6 µg/mL (≈ 4.27 µM), the MIC (Streptococcus pneumoniae; [26]) was 0.025 µg/mL (≈ 0.0668 µM) and the ED50 (Escherichia coli [8]) was 1 mg/kg. The MIC (Enterococcus faecalis [9]; [27]) was 0.1 µg/mL (≈ 0.267 µM) and the MIC (Staphylococcus aureus [10]; [22]) was 0.05 µg/mL (≈ 0.134 µM).

For `CN[C@@H](C)[C@@H]1CCN(c2nc3c(cc2F)c(=O)c(C(=O)O)cn3C2CC2)C1` (mixture of isomers), the MIC (Streptococcus pyogenes [12]) was 0.025 µg/mL, the MIC (Enterobacter cloacae; [20]) was 0.1 µg/mL and the MIC (Escherichia coli [2]; [21]) was 0.1 µg/mL. For the same compound, the MIC (Staphylococcus aureus [4]; [22]) was 0.1 µg/mL, the MIC (Klebsiella pneumoniae; [23]) was 0.2 µg/mL and the MIC (Providencia rettgeri; [24]) was 0.4 µg/mL. It also gave a Dose (Mus musculus [18]) of 18 mg/kg, a Cytotoxicity [6] of 130 µg/mL and an MIC (Pseudomonas aeruginosa; [25]) of 1.6 µg/mL. The PD50 (Streptococcus pyogenes [7]) was 2 mg/kg, the PD50 (Streptococcus pyogenes [15]) was 2 mg/kg and the MIC (Streptococcus pneumoniae) was 0.013 µg/mL. The MIC (Enterococcus faecalis [9]; [27]) was 0.1 µg/mL and the MIC (Staphylococcus aureus [10]) was 0.013 µg/mL.

With `CCn1cc(C(=O)O)c(=O)c2cc(F)c(N3CC[C@@H]([C@@H](C)N)C3)c(F)c21` the MIC (Streptococcus pyogenes [12]; [28]) was 0.05 µg/mL (≈ 0.137 µM), the MIC (Enterobacter cloacae; [20]) was 0.1 µg/mL (≈ 0.274 µM) and the MIC (Escherichia coli [2]; [21]) was 0.1 µg/mL (≈ 0.274 µM). The MIC (Staphylococcus aureus [4]; [22]) was 0.1 µg/mL (≈ 0.274 µM), the MIC (Klebsiella pneumoniae; [23]) was 0.2 µg/mL (≈ 0.547 µM) and the MIC (Providencia rettgeri; [24]) was 0.4 µg/mL (≈ 1.09 µM). For the same compound, the ED50 (Escherichia coli [5]) was 15 mg/kg, the MIC (Pseudomonas aeruginosa; [25]) was 1.6 µg/mL (≈ 4.38 µM) and the ED50 (Streptococcus pyogenes [7]) was 2 mg/kg. The ED50 (Streptococcus pyogenes [15]; Streptococcus pyogenes, C 203, po, read-out: PD50) was 19 mg/kg, the MIC (Streptococcus pneumoniae; [26]) was 0.05 µg/mL (≈ 0.137 µM) and the MIC (Enterococcus faecalis [19]) was 0.1 µg/mL (≈ 0.274 µM). It also gave an ED50 (Escherichia coli [8]) of 2 mg/kg and an MIC (Staphylococcus aureus [10]; [22]) of 0.025 µg/mL (≈ 0.0684 µM).

Reference: ChEMBL document CHEMBL1126988, “Quinolone antibacterials containing the new 7-[3-(1-aminoethyl)-1- pyrrolidinyl] side chain: the effects of the 1-aminoethyl moiety and its stereochemical configurations on potency and in vivo efficacy” (J Med Chem, 1993)
